ChEMBL document CHEMBL4049439, “Synthesis and Characterization of Tetrahydropyran-Based Bacterial Topoisomerase Inhibitors with Antibacterial Activity against Gram-Negative Bacteria” (J Med Chem, 2017)
≈ marks a conversion by molar mass, not a printed value.

Legend:
[1] = Inhibition of wild-type Acinetobacter baumannii DNA topoisomerase-4 mediated supercoiled pBR322 DNA relaxation by ethidium bromide based agarose gel electrophoresis
[2] = Inhibition of wild-type Escherichia coli DNA topoisomerase-4 mediated supercoiled pBR322 DNA relaxation by ethidium bromide based agarose gel electrophoresis
[3] = system: Staphylococcus aureus; test: Antibacterial activity against Staphylococcus aureus ATCC 29213 by CLSI broth microdilution method; format: functional
[4] = system: Escherichia coli; test: Antibacterial activity against wild-type Escherichia coli ATCC 25922 by CLSI broth microdilution method; format: functional
[5] = system: Acinetobacter baumannii; test: Antibacterial activity against fluoroquinolone-resistant Acinetobacter baumannii T6474 by CLSI broth microdilution method; format: functional
[6] = system: Pseudomonas aeruginosa; test: Antibacterial activity against Pseudomonas aeruginosa ATCC 27853 by CLSI broth microdilution method; format: functional
[7] = Inhibition of wild-type Escherichia coli DNA gyrase supercoiling activity using relaxed pBR322 DNA as substrate by ethidium bromide based agarose gel electrophoresis
[8] = Inhibition of wild-type Acinetobacter baumannii DNA gyrase supercoiling activity using relaxed pBR322 DNA as substrate by ethidium bromide based agarose gel electrophoresis
[9] = Inhibition of wild-type Pseudomonas aeruginosa DNA gyrase supercoiling activity using relaxed pBR322 DNA as substrate by ethidium bromide based agarose gel electrophoresis
[10] = Lipophilicity, log D of the compound at pH 7.4; format: physicochemical; conditions: buffer
[11] = system: Staphylococcus aureus; test: Antibacterial activity against Staphylococcus aureus by CLSI broth microdilution method; format: functional
[12] = system: Enterococcus faecium; test: Antibacterial activity against multi-drug resistant Enterococcus faecium by CLSI broth microdilution method; format: functional
[13] = system: Streptococcus pneumoniae; test: Antibacterial activity against Streptococcus pneumoniae by CLSI broth microdilution method; format: functional
[14] = system: Streptococcus pyogenes; test: Antibacterial activity against Streptococcus pyogenes by CLSI broth microdilution method; format: functional
[15] = system: Escherichia coli; test: Antibacterial activity against Escherichia coli by CLSI broth microdilution method; format: functional
[16] = system: Citrobacter freundii; test: Antibacterial activity against Citrobacter freundii by CLSI broth microdilution method; format: functional
[17] = system: Enterobacter cloacae; test: Antibacterial activity against fluoroquinolone/carbapenem-resistant Enterobacter cloacae by CLSI broth microdilution method; format: functional
[18] = system: Klebsiella pneumoniae; test: Antibacterial activity against Klebsiella pneumoniae by CLSI broth microdilution method; format: functional
[19] = system: Pseudomonas aeruginosa; test: Antibacterial activity against fluoroquinolone/carbapenem-resistant Pseudomonas aeruginosa by CLSI broth microdilution method; format: functional
[20] = system: Acinetobacter baumannii; test: Antibacterial activity against multi-drug resistant Acinetobacter baumannii by CLSI broth microdilution method; format: functional
[21] = system: Serratia marcescens; test: Antibacterial activity against Serratia marcescens by CLSI broth microdilution method; format: functional
[22] = system: Rattus norvegicus; test: Dose normalized AUC in Wistar rat at 10 mg/kg, iv by LC-MS/MS analysis; format: ADME, organism-based; conditions: in vivo
Summary of the method: (§1)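 Rats dosed iv at 10 mg/kg or 1 mg/kg. Dose-normalized AUC (μg·h/(mL·dose)) and its unbound counterpart derived via fraction unbound. Clearance, unbound clearance, Vdss and half-life also derived.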

[23] = Fraction unbound in Wistar rat plasma at 10 mg/kg, iv by rapid equilibrium dialysis; format: ADME, organism-based; summary of the method: as §1
[24] = system: Rattus norvegicus; test: Dose normalized unbound AUC in Wistar rat at 10 mg/kg, iv by LC-MS/MS analysis; format: ADME, organism-based; conditions: in vivo; summary of the method: as §1
[25] = Clearance in Wistar rat at 10 mg/kg, iv by LC-MS/MS analysis; format: ADME, organism-based; conditions: in vivo; summary of the method: as §1
[26] = system: Rattus norvegicus; test: Unbound clearance in Wistar rat at 10 mg/kg, iv by LC-MS/MS analysis; format: ADME, organism-based; conditions: in vivo
Summary of the method: (§2)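 Rats received a single intravenous dose of 10 or 1 mg/kg depending on the compound. Clearance, unbound clearance, Vdss, terminal half-life and dose-normalized AUC were derived from plasma exposure, with unbound fraction (fu) reported for this species.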

[27] = Volume of distribution at steady state in Wistar rat at 10 mg/kg, iv by LC-MS/MS analysis; format: ADME, organism-based; conditions: in vivo, read-out: Vdss; summary of the method: as §2
[28] = Terminal half-life in Wistar rat at 10 mg/kg, iv by LC-MS/MS analysis; format: ADME, organism-based; conditions: in vivo, read-out: beta t1/2 (converted); summary of the method: as §1
[29] = system: Canis familiaris; test: Dose normalized AUC in dog at 1 mg/kg, iv by LC-MS/MS analysis; format: ADME, organism-based, Canis lupus familiaris; conditions: in vivo
[30] = Volume of distribution at steady state in dog at 1 mg/kg, iv by LC-MS/MS analysis; format: ADME, organism-based, Canis lupus familiaris; conditions: in vivo, read-out: Vdss
Summary of the method: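 Dogs received a single intravenous dose of 1 mg/kg. Clearance, Vdss, terminal half-life and dose-normalized AUC were calculated from plasma concentration data.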

[31] = Half-life in dog at 1 mg/kg, iv by LC-MS/MS analysis; format: ADME, organism-based, Canis lupus familiaris; conditions: in vivo
Summary of the method: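 Dogs given 1 mg/kg iv. Clearance (mL/min/kg) and half-life (h) derived from plasma profiles.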

[32] = molecular target: T1, hERG (KCNH2) (Homo sapiens, UniProt Q12809); test: Inhibition of human ERG assessed as reduction of K+ current at 30 uM
T1 sequence (Q12809 whole entry): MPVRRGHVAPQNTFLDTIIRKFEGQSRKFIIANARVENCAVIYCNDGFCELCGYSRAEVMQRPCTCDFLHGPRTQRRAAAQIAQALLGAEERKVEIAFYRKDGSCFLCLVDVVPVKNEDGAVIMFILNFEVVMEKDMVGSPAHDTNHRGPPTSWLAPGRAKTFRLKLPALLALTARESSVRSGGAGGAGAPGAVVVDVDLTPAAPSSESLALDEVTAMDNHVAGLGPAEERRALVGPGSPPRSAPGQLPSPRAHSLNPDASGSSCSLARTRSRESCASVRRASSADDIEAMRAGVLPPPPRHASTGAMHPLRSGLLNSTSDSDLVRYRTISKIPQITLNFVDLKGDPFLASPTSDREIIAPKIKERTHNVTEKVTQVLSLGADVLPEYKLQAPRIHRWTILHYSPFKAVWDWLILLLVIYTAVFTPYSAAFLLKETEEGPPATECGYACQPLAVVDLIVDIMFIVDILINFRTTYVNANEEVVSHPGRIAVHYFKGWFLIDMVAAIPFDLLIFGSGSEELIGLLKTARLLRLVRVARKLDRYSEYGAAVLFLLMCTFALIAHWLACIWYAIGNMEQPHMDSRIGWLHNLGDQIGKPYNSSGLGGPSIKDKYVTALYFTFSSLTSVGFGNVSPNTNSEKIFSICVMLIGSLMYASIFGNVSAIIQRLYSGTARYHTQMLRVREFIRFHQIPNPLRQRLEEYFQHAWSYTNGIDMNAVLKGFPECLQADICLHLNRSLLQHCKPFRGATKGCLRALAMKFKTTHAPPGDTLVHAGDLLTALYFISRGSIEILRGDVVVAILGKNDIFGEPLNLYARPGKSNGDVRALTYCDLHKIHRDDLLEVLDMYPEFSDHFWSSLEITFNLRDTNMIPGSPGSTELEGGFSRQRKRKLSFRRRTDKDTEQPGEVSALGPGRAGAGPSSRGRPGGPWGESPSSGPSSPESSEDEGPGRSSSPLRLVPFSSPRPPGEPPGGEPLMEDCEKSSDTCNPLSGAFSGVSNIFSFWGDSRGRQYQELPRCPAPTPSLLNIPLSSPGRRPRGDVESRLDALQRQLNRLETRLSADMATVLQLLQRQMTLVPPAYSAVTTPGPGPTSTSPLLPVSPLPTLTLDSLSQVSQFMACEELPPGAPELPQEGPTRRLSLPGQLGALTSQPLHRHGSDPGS
Summary of the method: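 hERG K+ channel current reduction measured at 30 μM compound concentration.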

[33] = molecular target: Voltage-gated inwardly rectifying potassium channel KCNH2 (Homo sapiens, UniProt Q12809); test: (§3) Inhibition of human ERG assessed as reduction of K+ current
Sequence of Voltage-gated inwardly rectifying potassium channel KCNH2 (Q12809 whole entry): as above

[34] = molecular target: T1, hERG (KCNH2); test: as §3; conditions: human
[35] = Cardiotoxicity against human induced pluripotent stem cell-derived cardiomyocytes assessed as free drug concentration causing inhibition of spontaneous rhythm after 5 to 60 mins by Fluo-4 dye based fluorescence assay; format: toxicity; conditions: cardiac muscle cell
Summary of the method: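 Spontaneous beating rhythm of human iPSC-derived cardiomyocytes monitored. Reported value is the lowest active concentration, free or total. Free/total conversion corrected for 20% serum in the test solution.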

[36] = system: Cavia porcellus; test: Cardiotoxicity in Dunkin-Hartley guinea pig assessed as free plasma concentration causing effect on QT interval administered as iv at 3 mg/kg for first 20 mins of infusion followed by 10 mg/kg for second 20 mins of infusion followed by 30 mg/kg for third 20 mins of infusion by LC-MS/MS analysis; format: toxicity, organism-based; conditions: in vivo
Summary of the method: (§4)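 Anesthetized guinea pigs received 3, 10 and 30 mg/kg iv over three consecutive 20 min periods. MAP, HR and ECG intervals (PR, QRS, RR, QT) recorded continuously. Blood drawn at the end of each period for drug levels. Value is the lowest plasma concentration differing from vehicle-treated animals. Free level uses unbound fraction from rapid equilibrium dialysis of guinea pig plasma.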

[37] = system: Cavia porcellus; test: Cardiotoxicity in Dunkin-Hartley guinea pig assessed as free plasma concentration causing effect on mean arterial pressure administered as iv at 3 mg/kg for first 20 mins of infusion followed by 10 mg/kg for second 20 mins of infusion followed by 30 mg/kg for third 20 mins of infusion by LC-MS/MS analysis; format: toxicity, organism-based; conditions: in vivo; summary of the method: as §4
[38] = system: Cavia porcellus; test: Cardiotoxicity in Dunkin-Hartley guinea pig assessed as free plasma concentration causing effect on QRS interval administered as iv at 3 mg/kg for first 20 mins of infusion followed by 10 mg/kg for second 20 mins of infusion followed by 30 mg/kg for third 20 mins of infusion by LC-MS/MS analysis; format: toxicity, organism-based; conditions: in vivo; summary of the method: as §4
[39] = Fraction unbound in Dunkin-Hartley guinea pig plasma administered as iv at 3 mg/kg for first 20 mins of infusion followed by 10 mg/kg for second 20 mins of infusion followed by 30 mg/kg for third 20 mins of infusion by rapid equilibrium dialysis; format: ADME, organism-based, Cavia porcellus

Row | Compound | IC50 [1] | IC50 [2] | MIC [3] | MIC [4] | MIC [5] | MIC [6] | IC50 [7] | IC50 [8] | IC50 [9] | logD [10] | MIC [11] | MIC [12] | MIC [13] | MIC [14] | MIC [15] | MIC [16] | MIC [17] | MIC [18] | MIC [19] | MIC [20] | also measured
1 | COc1ccc2ncc(F)c(C[C@H](N)[C@@H]3CC[C@@H](NCc4ccc5c(n4)NC(=O)CO5)CO3)c2n1 | 125 nM | 30 nM | 0.03 µg/mL (≈ 0.0622 µM) | 0.125 µg/mL (≈ 0.259 µM) | 0.125 µg/mL (≈ 0.259 µM) | 1 µg/mL (≈ 2.07 µM) | 125 nM | 125 nM | 30 nM | 0.9 | 0.125 to 0.5 µg/mL (≈ 0.259 to 1.04 µM) | 0.063 to 0.5 µg/mL (≈ 0.131 to 1.04 µM) | 0.125 to 2 µg/mL (≈ 0.259 to 4.14 µM) | ≤ 0.03 µg/mL | 0.125 to 0.5 µg/mL (≈ 0.259 to 1.04 µM) | 0.25 µg/mL (≈ 0.518 µM) | 0.25 to 4 µg/mL (≈ 0.518 to 8.29 µM) | 1 to 4 µg/mL (≈ 2.07 to 8.29 µM) | 1 to 2 µg/mL (≈ 2.07 to 4.14 µM) | 0.125 to 4 µg/mL (≈ 0.259 to 8.29 µM) | MIC [21]: 1 to 8 µg/mL (≈ 2.07 to 16.6 µM); AUC/dose [22]: 194 µg·h/mL; fraction unbound [23]: 0.15; fAUC/dose [24]: 29 µg·h/mL; clearance [25]: 86 mL/min/kg; CL free [26]: 573 mL/min/kg; Vd [27]: 25 L/kg; half-life [28]: 8.8 h; AUC/dose [29]: 34 µg·h/mL; Vd [30]: 61 L/kg; half-life [31]: 2.9 h; inhibition at 30 µM [32]: 86%; IC50 [33]: 5000 nM; IC20 [34]: 1200 nM; Drug uptake(free) [35]: 0.28 µM; Cp(f) [36]: 530 nM; Cp(f) [37]: 1800 nM; Cp(f) [38]: 1800 nM; fraction unbound at 20 min [39]: 0.33
2 | COc1ccc2ccc(=O)n(C[C@H](N)[C@@H]3CC[C@@H](NCc4ccc5c(n4)NC(=O)CO5)CO3)c2n1 | 125 nM | 30 nM | 0.25 µg/mL (≈ 0.52 µM) | 0.25 µg/mL (≈ 0.52 µM) | 1 µg/mL (≈ 2.08 µM) | 1 µg/mL (≈ 2.08 µM) | 125 nM | 125 nM | 125 nM | 0.3 | 0.25 to 2 µg/mL (≈ 0.52 to 4.16 µM) | 1 to 16 µg/mL (≈ 2.08 to 33.3 µM) | 0.25 to 8 µg/mL (≈ 0.52 to 16.6 µM) | ≤ 0.03 µg/mL | 0.5 to 2 µg/mL (≈ 1.04 to 4.16 µM) | 1 µg/mL (≈ 2.08 µM) | 2 to 16 µg/mL (≈ 4.16 to 33.3 µM) | 8 to 16 µg/mL (≈ 16.6 to 33.3 µM) | 1 to 2 µg/mL (≈ 2.08 to 4.16 µM) | 1 to 16 µg/mL (≈ 2.08 to 33.3 µM) | MIC [21]: 8 to 16 µg/mL (≈ 16.6 to 33.3 µM); AUC/dose [22]: 145 µg·h/mL; fraction unbound [23]: 0.236; fAUC/dose [24]: 34 µg·h/mL; clearance [25]: 110 mL/min/kg; CL free [26]: 144 mL/min/kg; Vd [27]: 21 L/kg; half-life [28]: 9.1 h; AUC/dose [29]: 0.376 µg·h/mL; Vd [30]: 2.5 L/kg; half-life [31]: 1.3 h; inhibition at 30 µM [32]: 37%; IC50 [33]: 52000 nM; IC20 [34]: 13000 nM; Drug uptake(free) [35]: 0.27 to 0.81 µM; Cp(f) [36]: 2700 nM; Cp(f) [37]: 28000 nM; Cp(f) [38]: 2700 nM; fraction unbound at 20 min [39]: 0.54
